ChEMBL document CHEMBL1138395, “Adamantane sulfone and sulfonamide 11-beta-HSD1 Inhibitors” (Bioorg Med Chem Lett, 2007)

Experiments:
[1] = Metabolic stability in mouse liver microsomes assessed as compound remaining after 30 mins; type: ADME, Microsome; conditions: read-out: Stability
Summary of the method: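 Test compound incubated with mouse liver microsomes for 30 min; percent of parent compound remaining afterward reported.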

[2] = molecular target: T1, 11-beta-hydroxysteroid dehydrogenase 1 (Homo sapiens, UniProt P28845); test: Inhibition of human HSD1 expressed in HEK cells; type: cell-based, HEK293
T1 sequence (P28845 whole entry): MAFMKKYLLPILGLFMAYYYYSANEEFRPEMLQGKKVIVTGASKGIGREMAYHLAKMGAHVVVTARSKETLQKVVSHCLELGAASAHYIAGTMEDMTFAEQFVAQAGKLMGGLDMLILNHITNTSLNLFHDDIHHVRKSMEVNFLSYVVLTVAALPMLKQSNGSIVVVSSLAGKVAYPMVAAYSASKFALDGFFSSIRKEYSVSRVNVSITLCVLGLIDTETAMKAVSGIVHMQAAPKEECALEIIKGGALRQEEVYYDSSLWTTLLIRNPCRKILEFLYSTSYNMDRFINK

[3] = molecular target: T2, 11-beta-hydroxysteroid dehydrogenase type 2 (Mus musculus, UniProt P51661); test: Inhibition of mouse HSD2 assessed as interconversion of cortisone to cortisol
T2 sequence (P51661 whole entry): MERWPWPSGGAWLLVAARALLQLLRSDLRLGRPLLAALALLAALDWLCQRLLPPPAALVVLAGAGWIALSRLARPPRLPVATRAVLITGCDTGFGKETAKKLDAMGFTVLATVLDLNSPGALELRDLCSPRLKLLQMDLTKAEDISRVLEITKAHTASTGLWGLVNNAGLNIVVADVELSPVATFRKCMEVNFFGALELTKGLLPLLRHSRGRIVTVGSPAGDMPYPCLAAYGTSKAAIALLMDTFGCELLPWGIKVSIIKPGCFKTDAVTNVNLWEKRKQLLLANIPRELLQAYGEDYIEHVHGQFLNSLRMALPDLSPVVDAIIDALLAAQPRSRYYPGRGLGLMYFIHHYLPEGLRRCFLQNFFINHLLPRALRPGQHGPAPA
Summary of the method: (§1)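 Enzyme inhibition measured as blocking the interconversion between cortisone and cortisol by mouse HSD1 (reported as Ki) or mouse HSD2 (reported as IC50); values are means of at least two experiments.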

[4] = molecular target: T3, 11-beta-hydroxysteroid dehydrogenase type 2 (Homo sapiens, UniProt P80365); test: Inhibition of human HSD2 assessed as interconversion of cortisone to cortisol
T3 sequence (P80365 whole entry): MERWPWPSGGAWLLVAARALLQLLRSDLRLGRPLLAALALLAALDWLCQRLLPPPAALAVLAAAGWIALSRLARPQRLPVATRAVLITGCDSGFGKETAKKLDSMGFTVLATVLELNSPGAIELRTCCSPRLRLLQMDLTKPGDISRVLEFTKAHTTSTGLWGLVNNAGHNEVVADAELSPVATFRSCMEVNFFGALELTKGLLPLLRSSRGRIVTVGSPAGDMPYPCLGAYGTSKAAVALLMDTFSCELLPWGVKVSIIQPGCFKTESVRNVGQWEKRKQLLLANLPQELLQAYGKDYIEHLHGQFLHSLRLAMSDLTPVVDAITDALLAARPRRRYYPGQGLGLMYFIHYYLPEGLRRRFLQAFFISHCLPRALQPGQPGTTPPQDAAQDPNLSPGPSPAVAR

[5] = molecular target: 11-beta-hydroxysteroid dehydrogenase 1 (Mus musculus, UniProt P50172); test: Inhibition of mouse HSD1 assessed as interconversion of cortisone to cortisol; summary of the method: as §1
Chain of 11-beta-hydroxysteroid dehydrogenase 1 (Mus musculus, UniProt P50172) (P50172 whole entry): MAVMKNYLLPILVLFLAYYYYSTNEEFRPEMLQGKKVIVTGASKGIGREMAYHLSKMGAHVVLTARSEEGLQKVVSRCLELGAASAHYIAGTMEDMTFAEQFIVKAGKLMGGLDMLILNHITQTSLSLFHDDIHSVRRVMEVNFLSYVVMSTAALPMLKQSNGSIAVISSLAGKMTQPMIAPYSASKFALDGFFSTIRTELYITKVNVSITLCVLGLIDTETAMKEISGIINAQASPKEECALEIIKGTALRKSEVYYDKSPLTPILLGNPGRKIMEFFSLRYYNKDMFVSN

[6] = molecular target: T1, 11-beta-hydroxysteroid dehydrogenase 1; test: Inhibition of human HSD1 assessed as interconversion of cortisone to cortisol
Mus musculus [7] = test: Ex vivo inhibition of brain 11-beta-HSD1 in DIO mouse at 30 mg/kg, po after 1 hr; type: functional
Summary of the method: (§2)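 DIO mice dosed orally at 30 mpk; animals killed 1, 7 and 16 h after the dose and liver, fat and brain taken. Ex vivo 11-β-HSD1 activity (cortisol levels) in tissue was measured and percent inhibition expressed relative to vehicle-dosed animals; means from two animals per point.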

[8] = AUC in mouse at 10 mg/kg, po; type: ADME, organism-based; parameters: dose 10 mg/kg, route oral; conditions: plasma
[9] = Volume of distribution at terminal phase in mouse at 10 mg/kg; type: ADME, organism-based; parameters: dose 10 mg/kg; conditions: in vivo, read-out: Vbeta
Mus musculus [10] = test: Ex vivo inhibition of fat 11-beta-HSD1 in DIO mouse at 30 mg/kg, po after 1 hr; type: functional; summary of the method: as §2
Mus musculus [11] = test: Ex vivo inhibition of liver 11-beta-HSD1 in DIO mouse at 30 mg/kg, po after 7 hrs; type: functional; summary of the method: as §2
[12] = Volume of distribution at steady state in mouse at 10 mg/kg; type: ADME, organism-based; parameters: dose 10 mg/kg; conditions: in vivo, read-out: Vdss
Mus musculus [13] = test: Ex vivo inhibition of brain 11-beta-HSD1 in DIO mouse at 30 mg/kg, po after 16 hrs; type: functional; summary of the method: as §2
[14] = Half life in mouse at 10 mg/kg, iv; type: ADME, organism-based; parameters: dose 10 mg/kg, route intravenous; conditions: in vivo
Mus musculus [15] = test: Ex vivo inhibition of fat 11-beta-HSD1 in DIO mouse at 30 mg/kg, po after 16 hrs; type: functional; summary of the method: as §2
Mus musculus [16] = test: Ex vivo inhibition of fat 11-beta-HSD1 in DIO mouse at 30 mg/kg, po after 7 hrs; type: functional; summary of the method: as §2
[17] = Plasma clearance in mouse at 10 mg/kg, iv; type: ADME, organism-based; parameters: dose 10 mg/kg, route intravenous
[18] = Oral bioavailability in mouse at 10 mg/kg; type: ADME, organism-based; conditions: in vivo
Mus musculus [19] = test: Ex vivo inhibition of liver 11-beta-HSD1 in DIO mouse at 30 mg/kg, po after 16 hrs; type: functional; summary of the method: as §2
Mus musculus [20] = test: Ex vivo inhibition of brain 11-beta-HSD1 in DIO mouse at 30 mg/kg, po after 7 hrs; type: functional; summary of the method: as §2
Mus musculus [21] = test: Ex vivo inhibition of liver 11-beta-HSD1 in DIO mouse at 30 mg/kg, po after 1 hr; type: functional; summary of the method: as §2
[22] = Volume of distribution at terminal phase in mouse at 5 mg/kg, iv and 10 mg/kg, po; type: ADME, organism-based; conditions: in vivo, read-out: Vbeta
[23] = AUC in mouse at 5 mg/kg, iv and 10 mg/kg, po; type: ADME, organism-based; conditions: plasma
[24] = Oral bioavailability in mouse at 5 mg/kg, iv and 10 mg/kg, po; type: ADME, organism-based; conditions: in vivo
[25] = Half life in mouse at 5 mg/kg, iv and 10 mg/kg, po; type: ADME, organism-based; conditions: in vivo
[26] = Volume of distribution at steady state in mouse at 5 mg/kg, iv and 10 mg/kg, po; type: ADME, organism-based; conditions: in vivo, read-out: Vdss
[27] = Plasma clearance in mouse at 5 mg/kg, iv and 10 mg/kg, po; type: ADME, organism-based

Row | Compound | remaining at 0.5 h [1] [%] | IC50 [2] [µM] | IC50 [3] [µM] | IC50 [4] [µM] | Ki [5] [µM] | Ki [6] [µM] | further results
1 | CC(C)(Oc1ccccc1Cl)C(=O)N[C@H]1C2CC3CC1C[C@](S(N)(=O)=O)(C3)C2 | 36 | 0.083 | > 100 | 5.5 | 0.002 | 0.004 | –
2 | CC(C)(Oc1ccc(F)cc1Cl)C(=O)N[C@H]1C2CC3CC1C[C@](S(=O)(=O)CCCN1CCOCC1)(C3)C2 | < 1 | 0.5 | 87 | 15 | 0.038 | 0.11 | –
3 | COc1cc(F)ccc1OC(C)(C)C(=O)N[C@H]1C2CC3CC1C[C@](S(C)(=O)=O)(C3)C2 | – | 0.69 | > 100 | > 100 | 0.007 | 0.02 | –
4 | CCS(=O)(=O)[C@]12CC3CC(C1)[C@@H](NC(=O)C(C)(C)Oc1ccc(F)cc1Cl)C(C3)C2 | – | – | > 100 | – | 0.007 | – | –
5 | CC(C)(Oc1ccc(F)cc1Cl)C(=O)N[C@H]1C2CC3CC1C[C@](S(=O)(=O)CC(N)=O)(C3)C2 | 59 | 0.3 | > 100 | 3.3 | 0.004 | 0.008 | –
6 | CC(C)(Oc1cccc(Cl)c1)C(=O)N[C@H]1C2CC3CC1C[C@](S(C)(=O)=O)(C3)C2 | 7 | – | > 100 | – | 0.01 | – | –
7 | CC(C)(Oc1ccc(Cl)cc1)C(=O)N[C@H]1C2CC3CC1C[C@](S(C)(=O)=O)(C3)C2 | 70 | – | > 100 | – | 0.008 | – | –
8 | CC(C)(Oc1ccc(Cl)cc1F)C(=O)N[C@H]1C2CC3CC1C[C@](S(C)(=O)=O)(C3)C2 | 63 | – | > 100 | – | 0.008 | – | –
9 | CC(C)(Oc1ccccc1)C(=O)N[C@H]1C2CC3CC1C[C@](S(N)(=O)=O)(C3)C2 | 62 | – | > 100 | – | 0.013 | – | –
10 | CN(C)S(=O)(=O)[C@]12CC3CC(C1)[C@@H](NC(=O)C(C)(C)Oc1ccc(Cl)cc1)C(C3)C2 | < 1 | – | 100 | – | 0.021 | – | –
11 | CC(=O)NS(=O)(=O)[C@]12CC3CC(C1)[C@@H](NC(=O)C(C)(C)Oc1ccc(Cl)cc1)C(C3)C2 | – | – | – | – | 0.11 | 0.17 | –
12 | CC(C)(Oc1ccccc1OC(F)(F)F)C(=O)N[C@H]1C2CC3CC1C[C@](S(N)(=O)=O)(C3)C2 | 38 | – | > 100 | – | 0.003 | – | –
13 | CC(C)(C(=O)N[C@H]1C2CC3CC1C[C@](S(N)(=O)=O)(C3)C2)c1ccccc1 | – | 0.42 | > 100 | > 100 | 0.21 | 0.008 | –
14 | CC(C)(Oc1ccc(F)cc1Cl)C(=O)N[C@H]1C2CC3CC1C[C@](S(N)(=O)=O)(C3)C2 | 61 | 0.125 | > 100 | > 100 | 0.003 | 0.006 | inhibition in vivo at 30 mg/kg (Mus musculus [7]): 29%; AUC [8]: 7000 ng·h/mL; Vd [9]: 3.5 L/kg; inhibition in vivo at 30 mg/kg (Mus musculus [10]): 62%; inhibition in vivo at 30 mg/kg (Mus musculus [11]): 78%; Vd [12]: 2.6 L/kg; inhibition in vivo at 30 mg/kg (Mus musculus [13]): 73%; half-life [14]: 2.8 h; inhibition in vivo at 30 mg/kg (Mus musculus [15]): 93%; inhibition in vivo at 30 mg/kg (Mus musculus [16]): 88%; clearance [17]: 15 mL/min/kg; bioavailability [18]: 61%; inhibition in vivo at 30 mg/kg (Mus musculus [19]): 82%; inhibition in vivo at 30 mg/kg (Mus musculus [20]): 48%; inhibition in vivo at 30 mg/kg (Mus musculus [21]): 70%
15 | CC(C)(Oc1c(Cl)cc(F)cc1Cl)C(=O)N[C@H]1C2CC3CC1C[C@](S(N)(=O)=O)(C3)C2 | 55 | 0.19 | > 100 | 9 | 0.002 | 0.003 | –
16 | CNS(=O)(=O)[C@]12CC3CC(C1)[C@@H](NC(=O)C(C)(C)Oc1ccc(Cl)cc1)C(C3)C2 | < 1 | – | > 100 | – | – | – | –
17 | CC(C)(Oc1ccc(Cl)cc1)C(=O)N[C@H]1C2CC3CC1C[C@](S(N)(=O)=O)(C3)C2 | 96 | – | > 100 | – | – | – | Vd [22]: 2.1 L/kg; AUC [23]: 18300 ng·h/mL; bioavailability [24]: 150%; half-life [25]: 1.8 h; Vd [26]: 2.1 L/kg; clearance [27]: 13.3 mL/min/kg
18 | CC(C)(Oc1ccccc1C(F)(F)F)C(=O)N[C@H]1C2CC3CC1C[C@](S(C)(=O)=O)(C3)C2 | – | 0.12 | > 100 | > 100 | 0.003 | 0.007 | –
19 | CC(C)(Oc1ccccc1Cl)C(=O)N[C@H]1C2CC3CC1C[C@](S(C)(=O)=O)(C3)C2 | – | 0.12 | > 100 | 5.4 | 0.002 | 0.005 | –
20 | CC(C)(Oc1cccc(Cl)c1)C(=O)N[C@H]1C2CC3CC1C[C@](S(N)(=O)=O)(C3)C2 | – | 0.32 | > 100 | 6.3 | 0.006 | 0.004 | –
